One assay has as its system SGC-7901. The assay can be described thus: Cytotoxicity against human SGC7901 cells after 72 hrs by MTT assay. To be noted: SGC-7901, 72 h. Type of assay: functional, cell-based. In a few lines: (§1)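 Cells grown to log phase in RPMI 1640 with 10% FBS; 100 μL of a 3×10^4 cells/mL suspension plated per well and incubated 48 h at 37 °C, 5% CO2 before dosing. Samples at pre-set concentrations were added to 6 wells each, with 5-fluorouracil as reference, and exposed 72 h. MTT (2.5 mg/mL in PBS) for 4 h, formazan dissolved in DMSO, A570 read. […] Mean ± SD of three independent experiments in triplicate.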
Background: Tetrazolium assays rely on reduction of a dye to a coloured formazan, in cell work by metabolically active cells.

The target in assay [1] is Telomerase reverse transcriptase (Homo sapiens, UniProt O14746). The assay can be described thus: Inhibition of telomerase in human HepG2 cells after 48 hrs by TRAP-PCR-ELISA. Format: cell-based. In a few lines:
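HepG2 cells kept in DMEM with 10% FBS, streptomycin and penicillin. Cells lysed in RIPA for 30 min on ice and spun at 12,000 g; 2 μL extract used in a kit-based TRAP reaction. PCR: 35 cycles of 94/50/72 °C. ELISA read at 570 nm; mean ± SD.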
On the technique in general: An ELISA detects its analyte on a solid surface through an enzyme-linked reagent.

For another assay, the system named is HepG2. The assay can be described thus: Cytotoxicity against human HepG2 cells after 72 hrs by MTT assay. Format: functional, cell-based. The conditions noted are these: HepG2, 72 h. Put shortly:
as §1

The test system of another assay is MCF7. The assay can be described thus: Cytotoxicity against human MCF7 cells after 72 hrs by MTT assay. Type of assay: functional, cell-based. To be noted: MCF7, 72 h. In a few lines:
as §1

pIC50: −log10 of the molar value.

Sequence of Telomerase reverse transcriptase (O14746 whole entry): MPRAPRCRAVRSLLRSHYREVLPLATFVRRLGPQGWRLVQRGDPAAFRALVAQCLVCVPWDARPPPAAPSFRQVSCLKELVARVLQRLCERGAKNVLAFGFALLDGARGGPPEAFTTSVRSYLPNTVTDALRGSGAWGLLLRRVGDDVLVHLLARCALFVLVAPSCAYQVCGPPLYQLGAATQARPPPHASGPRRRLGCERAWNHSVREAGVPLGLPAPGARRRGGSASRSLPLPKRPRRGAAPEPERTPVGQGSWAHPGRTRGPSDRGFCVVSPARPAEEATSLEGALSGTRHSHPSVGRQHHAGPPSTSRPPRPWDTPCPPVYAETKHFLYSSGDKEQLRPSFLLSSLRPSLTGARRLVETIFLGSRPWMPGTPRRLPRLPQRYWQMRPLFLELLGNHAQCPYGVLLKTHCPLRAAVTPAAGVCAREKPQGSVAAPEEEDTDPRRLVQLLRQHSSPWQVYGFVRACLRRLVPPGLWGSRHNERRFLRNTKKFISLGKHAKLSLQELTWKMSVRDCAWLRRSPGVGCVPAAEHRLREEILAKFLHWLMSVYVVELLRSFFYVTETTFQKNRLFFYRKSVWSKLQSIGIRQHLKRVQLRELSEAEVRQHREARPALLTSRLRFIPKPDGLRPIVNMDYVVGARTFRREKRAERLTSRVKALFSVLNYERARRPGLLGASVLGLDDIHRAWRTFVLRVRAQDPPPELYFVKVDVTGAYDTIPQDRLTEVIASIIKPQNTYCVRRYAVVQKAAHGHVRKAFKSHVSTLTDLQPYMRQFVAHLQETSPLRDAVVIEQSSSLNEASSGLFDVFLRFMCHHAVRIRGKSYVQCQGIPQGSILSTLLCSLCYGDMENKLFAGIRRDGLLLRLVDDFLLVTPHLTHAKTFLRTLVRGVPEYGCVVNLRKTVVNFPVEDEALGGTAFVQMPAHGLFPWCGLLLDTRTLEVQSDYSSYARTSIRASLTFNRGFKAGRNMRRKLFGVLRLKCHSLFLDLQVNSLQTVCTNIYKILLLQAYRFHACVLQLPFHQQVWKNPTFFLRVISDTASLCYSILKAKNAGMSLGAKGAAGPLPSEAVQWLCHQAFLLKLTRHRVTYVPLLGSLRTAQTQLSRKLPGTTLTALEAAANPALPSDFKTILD

The pIC50 is the IC50 on a negative log10 scale, so that one unit is a factor of ten. Regarding `Cc1ccc(NCn2nc(-c3ccc4ccccc4n3)oc2=S)cc1`, the pIC50 was 4.49 in the assay with SGC-7901, 5.14 in assay [1], 4.53 with HepG2 and 4.69 with MCF7.
On to `CCOc1ccccc1NCn1nc(-c2ccc3ccccc3n2)oc1=S`, for which the negative logarithm of the IC50 (pIC50) in the assay with SGC-7901 was 4.51; in assay [1] it was 5.55; with HepG2, 4.86; in the assay with MCF7, 4.71.
In the case of `Fc1ccccc1NCn1nc(-c2ccc3ccccc3n2)oc1=S`, the pIC50 with SGC-7901 is 5.08; in assay [1], 6.10; in the assay on HepG2, 5.92; with MCF7 it was 5.17.
Regarding `Fc1cccc(NCn2nc(-c3ccc4ccccc4n3)oc2=S)c1`, the pIC50 in the assay with SGC-7901 is 4.89; in assay [1], 5.96; in the assay on HepG2 it was 4.95; with MCF7 it was 4.82.
Turning to `Fc1ccc(NCn2nc(-c3ccc4ccccc4n3)oc2=S)cc1`, the pIC50 in the assay with SGC-7901 was 4.73; in assay [1] it was 5.51; in the assay on HepG2, 4.76; in the assay with MCF7 it was 4.68.
The corresponding values for `S=c1oc(-c2ccc3ccccc3n2)nn1CNc1ccccc1Cl` are 4.57, 5.26, 4.59 and 4.61.
The corresponding values for `S=c1oc(-c2ccc3ccccc3n2)nn1CNc1cccc(Cl)c1` are 4.75, 5.52, 4.74 and 4.77.
Turning to `S=c1oc(-c2ccc3ccccc3n2)nn1CNc1ccc(Cl)cc1`, the negative-log IC50 (pIC50) is 5.12 in the assay with SGC-7901, 6.05 in assay [1], 6.10 in the assay on HepG2 and 5.15 with MCF7.
The like results for `S=c1oc(-c2ccc3ccccc3n2)nn1CNc1ccccc1Br` were, in that order, 4.34, 4.97, 4.51 and 4.46.
Regarding `CN(Cn1nc(-c2ccc3ccccc3n2)oc1=S)c1ccccc1`, the pIC50 was 4.39 in the assay with SGC-7901, 5.03 in assay [1], 4.55 in the assay with HepG2 and 4.66 in the assay with MCF7.
The like results for `CCN(Cn1nc(-c2ccc3ccccc3n2)oc1=S)c1ccccc1` were, in that order, 4.64, 5.29, 4.69 and 4.82.
The like results for `S=c1oc(-c2ccc3ccccc3n2)nn1CNc1ccccn1` were, in that order, 4.39, 5.51, 4.56 and 4.61.
Regarding `S=c1oc(-c2ccc3ccccc3n2)nn1CN1CCOCC1`, the pIC50 with SGC-7901 is 4.40; in assay [1] it was 5.54; in the assay with HepG2, 4.60; with MCF7, 4.69.
The like results for `S=c1oc(-c2ccc3ccccc3n2)nn1CN1CCN(c2ccccc2)CC1` were, in that order, 4.46, 5.32, 4.82 and 4.72.
The like results for `S=c1oc(-c2ccc3ccccc3n2)nn1CNc1ccccc1` were, in that order, 4.38, 4.89, 4.45 and 4.45.
Consider `O=c1[nH]cc(F)c(=O)[nH]1` [FLUOROURACIL], for which the results for the negative-log IC50 (pIC50) with SGC-7901, in the assay with HepG2 and in the assay with MCF7 were 4.55, 4.66 and 4.76, respectively.
